Data from article PMC8359128 (ACS Omega, 2021).

Key:
human CB1 receptor [1] = target: T1, human CB1 receptor (Homo sapiens, UniProt P21554); assay: Competitive radioligand; type: binding; settings: for inhibition at 10 µM: read-out: % displacement at 10 μM CB1
human CB2 receptor [2] = target: T2, human CB2 receptor (Homo sapiens, UniProt P34972); assay: Competitive radioligand; type: binding; settings: for inhibition at 10 µM: read-out: % displacement at 10 μM CB2
human CB1 receptor [3] = target: T1, human CB1 receptor; assay: [35S]-GTPγS functional assay, CB1; type: biochemical; settings: for functional behavior at CB1: GTPγS
How it was run: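 Membranes (20 µg) from HEK293 cells stably expressing human CB1, incubated with 0.5 nM [35S]-GTPγS, 30 µM GDP and test compound in 50 mM Tris-HCl, 150 mM NaCl, 9 mM MgCl2, 0.2 mM EGTA, 1.4 mg/mL BSA, pH 7.4. Incubation 2 h, 37 °C, gentle shaking. […] Filtration, scintillation counting. Duplicates; EC50 by nonlinear regression.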

human CB2 receptor [4] = target: T2, human CB2 receptor; assay: [35S]-GTPγS functional assay, CB2; type: biochemical; settings: for functional behavior at CB2: GTPγS
[5] = (−)-trans vs (+)-trans isomer; cited from earlier work
[6] = IC50 CB2 displacement (bound given in text)
[7] = IC50 ± SEM CB2, competitive radioligand binding, triplicate

T1 sequence (P21554 whole entry): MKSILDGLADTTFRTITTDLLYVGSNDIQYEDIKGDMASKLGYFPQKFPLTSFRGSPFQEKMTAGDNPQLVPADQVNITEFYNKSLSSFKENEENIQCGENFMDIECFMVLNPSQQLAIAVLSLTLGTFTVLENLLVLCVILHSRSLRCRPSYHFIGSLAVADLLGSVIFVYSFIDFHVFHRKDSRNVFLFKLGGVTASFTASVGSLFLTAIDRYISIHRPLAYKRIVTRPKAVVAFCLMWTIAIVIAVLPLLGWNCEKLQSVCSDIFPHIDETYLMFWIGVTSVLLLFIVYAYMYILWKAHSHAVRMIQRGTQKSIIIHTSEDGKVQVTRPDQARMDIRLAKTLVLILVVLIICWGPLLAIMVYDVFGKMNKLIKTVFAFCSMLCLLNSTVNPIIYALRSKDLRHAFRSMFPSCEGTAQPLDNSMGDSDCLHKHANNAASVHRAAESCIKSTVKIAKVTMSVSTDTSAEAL
T2 sequence (P34972 whole entry): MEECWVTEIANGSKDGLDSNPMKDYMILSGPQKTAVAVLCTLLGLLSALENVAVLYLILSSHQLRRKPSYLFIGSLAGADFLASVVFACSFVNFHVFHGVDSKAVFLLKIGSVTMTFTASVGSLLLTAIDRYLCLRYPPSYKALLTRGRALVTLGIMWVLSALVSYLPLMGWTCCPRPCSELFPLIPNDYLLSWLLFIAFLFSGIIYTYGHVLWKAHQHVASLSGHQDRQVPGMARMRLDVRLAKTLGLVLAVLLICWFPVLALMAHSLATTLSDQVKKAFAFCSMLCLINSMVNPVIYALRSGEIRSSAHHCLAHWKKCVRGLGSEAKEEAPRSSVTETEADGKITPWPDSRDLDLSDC

SMILES	inhibition at 10 µM (human CB1 receptor [1]) [%]	Ki (human CB2 receptor [2]) [nM]	IC50 (human CB2 receptor [2]; [6]) [nM]	IC50 (human CB2 receptor [2]; [7]) [nM]	inhibition at 10 µM (human CB2 receptor [2]) [%]	also measured
C[C@H]1CC[C@H]2[C@H](C1)c1c(O)cc(-c3ccccc3)cc1OC2(C)C [11A, (6aS,9S,10aS)-6,6,9-Trimethyl-3-phenyl-6a,7,8,9,10,10a-hexahydro-6H-benzo[c]chromen-1-ol]	34.3	1570 ± 836	≤ 3200	3150 ± 1670	57.3	
C[C@H]1CC[C@H]2[C@H](C1)c1c(O)cc(-c3ccc4c(c3)OCO4)cc1OC2(C)C [11B, (6aS,9S,10aS)-3-(Benzo[d][1,3]dioxol-5-yl)-6,6,9-trimethyl-6a,7,8,9,10,10a-hexahydro-6H-benzo[c]chromen-1-ol]	30.8	117 ± 11.7	≤ 3200		67	
C[C@H]1CC[C@H]2[C@H](C1)c1c(O)cc(-c3ccc(C#N)cc3)cc1OC2(C)C [11C, 4-((6aS,9S,10aS)-1-Hydroxy-6,6,9-trimethyl-6a,7,8,9,10,10a-hexahydro-6H-benzo[c]chromen-3-yl)benzonitrile]	-7.02				22.1	
C[C@H]1CC[C@H]2[C@H](C1)c1c(O)cc(-c3ccoc3)cc1OC2(C)C [11D, (6aS,9S,10aS)-3-(Furan-3-yl)-6,6,9-trimethyl-6a,7,8,9,10,10a-hexahydro-6H-benzo[c]chromen-1-ol]	34				44.4	
CCCCCC/C=C/c1cc(O)c2c(c1)OC(C)(C)[C@H]1CC[C@H](C)C[C@H]21 [11E, (6aS,9S,10aS)-6,6,9-Trimethyl-3-((E)-oct-1-en-1-yl)-6a,7,8,9,10,10a-hexahydro-6H-benzo[c]chromen-1-ol]	66.8	573 ± 106	≤ 3200	1150 ± 212	50.4	IC50 (human CB1 receptor [1]): 684 ± 326 nM; Ki (human CB1 receptor [1]): 342 ± 95.8 nM; EC50 (human CB1 receptor [3]): 239 ± 68 nM; functional behavior at CB1 (human CB1 receptor [3]): agonist
C[C@H]1CC[C@H]2[C@H](C1)c1c(O)cc(/C=C/c3ccc(C(F)(F)F)cc3)cc1OC2(C)C [11F, (6aS,9S,10aS)-6,6,9-Trimethyl-3-((E)-4-(trifluoromethyl)styryl)-6a,7,8,9,10,10a-hexahydro-6H-benzo[c]chromen-1-ol]	43.2				23.9	
C[C@H]1CC[C@H]2[C@H](C1)c1c(O)cc(/C=C/c3ccc(Cl)cc3)cc1OC2(C)C [11G, (6aS,9S,10aS)-3-((E)-4-Chlorostyryl)-6,6,9-trimethyl-6a,7,8,9,10,10a-hexahydro-6H-benzo[c]chromen-1-ol]	7.54				8.7	
C[C@H]1CC[C@H]2[C@H](C1)c1c(O)cc(-c3cccc4c3oc3ccccc34)cc1OC2(C)C [11H, (6aS,9S,10aS)-3-(Dibenzo[b,d]furan-4-yl)-6,6,9-trimethyl-6a,7,8,9,10,10a-hexahydro-6H-benzo[c]chromen-1-ol]	29.4	63.7 ± 8.19	≤ 3200	127 ± 16.4	76.2	EC50 (human CB2 receptor [4]; EC50 GTPγS CB2, duplicate): 5730 ± 3290 nM; functional behavior at CB2 (human CB2 receptor [4]): agonists
C[C@H]1CC[C@H]2[C@H](C1)c1c(O)cc(-c3ccc(Oc4ccccc4)cc3)cc1OC2(C)C [11I, (6aS,9S,10aS)-6,6,9-Trimethyl-3-(4-phenoxyphenyl)-6a,7,8,9,10,10a-hexahydro-6H-benzo[c]chromen-1-ol]	34.4				16.3	
C[C@H]1CC[C@H]2[C@H](C1)c1c(O)cc(-c3csc4ccccc34)cc1OC2(C)C [11J, (6aS,9S,10aS)-3-(Benzo[b]thiophen-3-yl)-6,6,9-trimethyl-6a,7,8,9,10,10a-hexahydro-6H-benzo[c]chromen-1-ol]	56.4	40.2 ± 2.91	≤ 3200	80.4 ± 5.82	70.4	IC50 (human CB1 receptor [1]): > 2000 nM; Ki (human CB1 receptor [1]): > 1000 nM; EC50 (human CB1 receptor [3]): 1470 ± 708 nM; functional behavior at CB1 (human CB1 receptor [3]): agonists; functional behavior at CB2 (human CB2 receptor [4]): agonists
C[C@H]1CC[C@H]2[C@H](C1)c1c(O)cc(-c3cc(C(F)(F)F)cc(C(F)(F)F)c3)cc1OC2(C)C [11K, (6aS,9S,10aS)-3-(3,5-Bis(trifluoromethyl)phenyl)-6,6,9-trimethyl-6a,7,8,9,10,10a-hexahydro-6H-benzo[c]chromen-1-ol]	-26.7				11.2	
CCCCCc1cc(O)c2c(c1)OC(C)(C)[C@@H]1CCC(C)=C[C@@H]21 [dronabinol]						potency relative to the (+)-trans-isomer of Δ9-THC [5]: 6–100 times
